In ChEMBL document CHEMBL2346543, “Triazolopyridazine LRRK2 kinase inhibitors” (Bioorg Med Chem Lett, 2013):
≈ marks a conversion by molar mass, not a printed value. Values belong to the compound of their own block, whether it stands above or below them.

Key:
[1] = system: Liver microsomes; assay: Metabolic stability in human liver microsomes; assay type: ADME, Microsome
[2] = molecular target: Tyrosine-protein kinase SYK (Homo sapiens) (UniProt P43405); assay: Inhibition of Syk (unknown origin) at 1 uM
In short: (§1)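 Single-point panel run by an outside contract lab: inhibition of each of 40 selected kinases measured at 1 µM test compound; percent inhibition reported.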

[3] = molecular target: Leucine-rich repeat serine/threonine-protein kinase 2 (Homo sapiens, UniProt Q5S007); assay: Inhibition of wild type LRRK2 (unknown origin) by TR-FRET assay
Chain of Leucine-rich repeat serine/threonine-protein kinase 2 (Homo sapiens, UniProt Q5S007) (Q5S007 whole entry): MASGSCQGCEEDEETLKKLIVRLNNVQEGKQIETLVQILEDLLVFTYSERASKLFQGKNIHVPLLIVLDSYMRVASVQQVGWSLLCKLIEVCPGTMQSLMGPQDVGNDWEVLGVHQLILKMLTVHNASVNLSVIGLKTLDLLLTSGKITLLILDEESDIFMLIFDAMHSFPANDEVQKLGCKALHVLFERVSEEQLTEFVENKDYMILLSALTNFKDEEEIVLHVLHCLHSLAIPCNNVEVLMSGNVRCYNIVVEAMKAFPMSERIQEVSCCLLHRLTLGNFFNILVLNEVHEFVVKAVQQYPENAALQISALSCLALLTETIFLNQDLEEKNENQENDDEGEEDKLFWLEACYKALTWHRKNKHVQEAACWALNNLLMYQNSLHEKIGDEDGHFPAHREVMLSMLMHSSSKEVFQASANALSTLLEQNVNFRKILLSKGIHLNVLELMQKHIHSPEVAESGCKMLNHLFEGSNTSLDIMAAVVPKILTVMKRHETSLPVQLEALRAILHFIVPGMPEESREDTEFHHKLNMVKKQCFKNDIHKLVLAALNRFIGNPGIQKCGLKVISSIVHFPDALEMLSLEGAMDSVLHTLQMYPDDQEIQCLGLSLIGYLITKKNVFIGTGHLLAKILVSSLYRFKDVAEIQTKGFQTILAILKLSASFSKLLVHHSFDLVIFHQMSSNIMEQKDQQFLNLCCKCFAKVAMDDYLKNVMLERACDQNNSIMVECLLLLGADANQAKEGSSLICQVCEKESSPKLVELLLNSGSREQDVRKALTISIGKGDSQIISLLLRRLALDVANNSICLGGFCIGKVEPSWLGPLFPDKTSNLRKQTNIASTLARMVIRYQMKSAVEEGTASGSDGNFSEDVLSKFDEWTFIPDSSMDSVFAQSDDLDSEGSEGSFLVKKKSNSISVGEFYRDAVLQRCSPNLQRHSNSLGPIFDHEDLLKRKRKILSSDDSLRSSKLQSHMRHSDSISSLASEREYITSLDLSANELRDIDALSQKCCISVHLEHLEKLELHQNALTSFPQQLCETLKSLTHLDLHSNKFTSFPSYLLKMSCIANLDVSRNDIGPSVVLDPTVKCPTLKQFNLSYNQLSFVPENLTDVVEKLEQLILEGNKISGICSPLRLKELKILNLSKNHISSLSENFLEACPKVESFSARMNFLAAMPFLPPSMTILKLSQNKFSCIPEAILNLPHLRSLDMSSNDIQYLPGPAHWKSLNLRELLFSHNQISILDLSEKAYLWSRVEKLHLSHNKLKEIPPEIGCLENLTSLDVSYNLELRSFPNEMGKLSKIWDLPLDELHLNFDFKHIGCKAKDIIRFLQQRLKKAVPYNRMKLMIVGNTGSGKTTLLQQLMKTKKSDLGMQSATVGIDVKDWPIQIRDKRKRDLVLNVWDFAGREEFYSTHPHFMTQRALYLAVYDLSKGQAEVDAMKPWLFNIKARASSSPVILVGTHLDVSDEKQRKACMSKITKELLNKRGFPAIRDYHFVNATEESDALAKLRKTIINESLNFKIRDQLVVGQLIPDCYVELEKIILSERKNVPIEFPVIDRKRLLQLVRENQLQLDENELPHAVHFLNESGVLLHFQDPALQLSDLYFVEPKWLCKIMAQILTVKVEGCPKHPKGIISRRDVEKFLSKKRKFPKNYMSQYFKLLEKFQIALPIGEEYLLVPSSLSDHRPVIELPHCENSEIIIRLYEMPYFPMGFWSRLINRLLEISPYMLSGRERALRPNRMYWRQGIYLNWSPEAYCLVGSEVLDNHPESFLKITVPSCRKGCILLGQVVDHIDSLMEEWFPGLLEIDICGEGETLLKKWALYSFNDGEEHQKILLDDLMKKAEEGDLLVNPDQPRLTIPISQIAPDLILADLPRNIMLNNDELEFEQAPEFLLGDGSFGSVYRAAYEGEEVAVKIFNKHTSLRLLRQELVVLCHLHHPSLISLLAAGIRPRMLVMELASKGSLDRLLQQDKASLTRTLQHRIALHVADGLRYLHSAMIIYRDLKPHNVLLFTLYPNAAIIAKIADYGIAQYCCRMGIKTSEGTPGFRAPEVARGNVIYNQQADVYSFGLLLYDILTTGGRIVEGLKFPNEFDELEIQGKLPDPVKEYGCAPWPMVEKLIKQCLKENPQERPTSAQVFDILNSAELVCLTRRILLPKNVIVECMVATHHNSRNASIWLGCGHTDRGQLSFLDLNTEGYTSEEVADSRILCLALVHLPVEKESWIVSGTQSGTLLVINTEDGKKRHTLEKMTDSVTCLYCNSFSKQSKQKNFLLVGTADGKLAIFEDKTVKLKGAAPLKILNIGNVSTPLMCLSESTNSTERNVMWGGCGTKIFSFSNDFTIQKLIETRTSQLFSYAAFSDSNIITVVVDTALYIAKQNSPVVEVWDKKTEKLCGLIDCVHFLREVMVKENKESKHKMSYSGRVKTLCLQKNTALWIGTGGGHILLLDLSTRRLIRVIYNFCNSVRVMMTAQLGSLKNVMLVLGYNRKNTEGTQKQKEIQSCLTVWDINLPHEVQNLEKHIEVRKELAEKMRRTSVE
In short: (§2)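 HTRF assay with GST-LRRK2 (G2019S or wild type) measuring inhibition of LRRKtide phosphorylation. Biotinylated LRRKtide substrate; detection with Eu(K)-labelled anti-phospho-Moesin antibody plus streptavidin-XL665, read at 620 and 665 nm. Ratio taken as wild-type IC50 over G2019S IC50.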

[4] = molecular target: RAC-alpha serine/threonine-protein kinase (Homo sapiens) (UniProt P31749); assay: Inhibition of Akt1 (unknown origin) at 1 uM; in short: as §1
[5] = Permeability of the compound; assay type: ADME; conditions: not told; read-out: permeability
[6] = molecular target: Serine/threonine-protein kinase PLK1 (Homo sapiens) (UniProt P53350); assay: Inhibition of PLK1 (unknown origin) at 1 uM; in short: as §1
[7] = molecular target: Cyclin-dependent kinase 1/cyclin B1 (Homo sapiens) (UniProt P06493+P14635); assay: Inhibition of CDK1/Cyclin B (unknown origin) at 1 uM; assay type: protein-complex assay; in short: as §1
Chain of Cyclin-dependent kinase 1/cyclin B1 (Homo sapiens) (P06493 whole entry, looked up): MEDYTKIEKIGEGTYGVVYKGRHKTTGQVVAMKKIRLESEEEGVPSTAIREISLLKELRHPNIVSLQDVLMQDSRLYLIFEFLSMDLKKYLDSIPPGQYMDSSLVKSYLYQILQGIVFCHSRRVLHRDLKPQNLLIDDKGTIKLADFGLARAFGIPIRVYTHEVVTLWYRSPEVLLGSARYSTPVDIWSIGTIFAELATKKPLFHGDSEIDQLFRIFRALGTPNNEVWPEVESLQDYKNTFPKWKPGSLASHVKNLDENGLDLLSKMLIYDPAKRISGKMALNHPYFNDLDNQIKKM
Chain of Cyclin-dependent kinase 1/cyclin B1 (Homo sapiens) (P14635 whole entry, looked up): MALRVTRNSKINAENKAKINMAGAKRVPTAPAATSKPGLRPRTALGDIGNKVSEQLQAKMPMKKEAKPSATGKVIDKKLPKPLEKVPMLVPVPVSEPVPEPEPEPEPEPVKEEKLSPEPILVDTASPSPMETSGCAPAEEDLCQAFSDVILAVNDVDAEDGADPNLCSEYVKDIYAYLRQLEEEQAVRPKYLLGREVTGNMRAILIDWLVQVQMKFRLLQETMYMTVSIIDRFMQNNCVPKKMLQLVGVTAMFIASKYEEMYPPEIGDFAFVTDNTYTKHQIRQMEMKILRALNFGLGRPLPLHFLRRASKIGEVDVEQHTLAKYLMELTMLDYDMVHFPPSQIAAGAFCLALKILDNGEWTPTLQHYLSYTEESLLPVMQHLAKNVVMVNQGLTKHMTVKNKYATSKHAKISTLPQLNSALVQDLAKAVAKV

[8] = system: Liver microsomes; assay: Metabolic stability in rat liver microsomes after 30 mins; assay type: ADME, Microsome; conditions: 0.5 h
In short: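 Compound incubated with NADPH-supplemented rat liver microsomes at 37 °C for 30 min; parent consumption and sulfoxide/sulfone metabolite formation monitored.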

[9] = molecular target: Dual specificity protein kinase TTK (Homo sapiens) (UniProt P33981); assay: Inhibition of Ttk (unknown origin) at 1 uM; in short: as §1
[10] = molecular target: Phosphatidylinositol 4,5-bisphosphate 3-kinase catalytic subunit alpha isoform (Homo sapiens) (UniProt P42336); assay: Inhibition of PIK3CA (unknown origin) at 1 uM; in short: as §1
[11] = molecular target: Platelet-derived growth factor receptor alpha (Homo sapiens) (UniProt P16234); assay: Inhibition of PDGFRalpha (unknown origin) at 1 uM; in short: as §1
[12] = molecular target: Tyrosine-protein kinase JAK1 (Homo sapiens) (UniProt P23458); assay: Inhibition of Jak1 (unknown origin) at 1 uM; in short: as §1
[13] = molecular target: Aurora kinase A (Homo sapiens) (UniProt O14965); assay: Inhibition of Aurora A (unknown origin) at 1 uM; in short: as §1
[14] = molecular target: Cyclin-dependent kinase 5/CDK5 activator 1 (Homo sapiens) (UniProt Q00535+Q15078); assay: Inhibition of CDK5/p25 (unknown origin) at 1 uM; assay type: protein-complex assay; in short: as §1
[15] = Kinetic solubility of the compound in isotonic buffer at pH 7.4; assay type: physicochemical; conditions: read-out: Kinetic_solubility
[16] = molecular target: Proto-oncogene tyrosine-protein kinase receptor Ret (Homo sapiens) (UniProt P07949); assay: Inhibition of Ret (unknown origin) at 1 uM; in short: as §1
[17] = molecular target: Tyrosine-protein kinase ABL1 (Homo sapiens) (UniProt P00519); assay: Inhibition of Abl1 (unknown origin) at 1 uM; in short: as §1
[18] = molecular target: Macrophage colony-stimulating factor 1 receptor (Homo sapiens) (UniProt P07333); assay: Inhibition of CSF1R (unknown origin) at 1 uM; in short: as §1
[19] = molecular target: Serine/threonine-protein kinase Chk1 (Homo sapiens) (UniProt O14757); assay: Inhibition of Chek1 (unknown origin) at 1 uM; in short: as §1
Chain of Serine/threonine-protein kinase Chk1 (Homo sapiens) (O14757 whole entry): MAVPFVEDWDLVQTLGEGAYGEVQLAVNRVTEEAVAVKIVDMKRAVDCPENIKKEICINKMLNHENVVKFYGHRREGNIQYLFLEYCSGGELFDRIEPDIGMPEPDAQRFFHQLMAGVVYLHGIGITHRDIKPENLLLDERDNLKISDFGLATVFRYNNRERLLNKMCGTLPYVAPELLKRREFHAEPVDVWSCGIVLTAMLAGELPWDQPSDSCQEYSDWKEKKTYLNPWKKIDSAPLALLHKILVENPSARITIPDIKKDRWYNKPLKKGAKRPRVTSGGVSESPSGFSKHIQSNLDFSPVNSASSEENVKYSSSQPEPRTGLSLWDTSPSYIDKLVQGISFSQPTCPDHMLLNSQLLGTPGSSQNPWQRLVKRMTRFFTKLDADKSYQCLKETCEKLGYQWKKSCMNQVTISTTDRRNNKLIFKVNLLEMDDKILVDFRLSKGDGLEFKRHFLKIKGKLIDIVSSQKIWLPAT

[20] = species: Homo sapiens; assay: Selectivity ratio of IC50 for wild type LRRK2 (unknown origin) to IC50 for LRRK2 G2019S mutant (unknown origin); in short: as §2
[21] = molecular target: Receptor tyrosine-protein kinase erbB-4 (Homo sapiens) (UniProt Q15303); assay: Inhibition of ErbB4 (unknown origin) at 1 uM; in short: as §1
[22] = molecular target: Receptor-type tyrosine-protein kinase FLT3 (Homo sapiens) (UniProt P36888); assay: Inhibition of Flt3 (unknown origin) at 1 uM; in short: as §1
[23] = species: Homo sapiens; assay: Inhibition of MAPK (unknown origin) at 1 uM; in short: as §1
[24] = molecular target: RAF proto-oncogene serine/threonine-protein kinase (Homo sapiens) (UniProt P04049); assay: Inhibition of Raf1 (unknown origin) at 1 uM; in short: as §1
Chain of RAF proto-oncogene serine/threonine-protein kinase (Homo sapiens) (P04049 whole entry): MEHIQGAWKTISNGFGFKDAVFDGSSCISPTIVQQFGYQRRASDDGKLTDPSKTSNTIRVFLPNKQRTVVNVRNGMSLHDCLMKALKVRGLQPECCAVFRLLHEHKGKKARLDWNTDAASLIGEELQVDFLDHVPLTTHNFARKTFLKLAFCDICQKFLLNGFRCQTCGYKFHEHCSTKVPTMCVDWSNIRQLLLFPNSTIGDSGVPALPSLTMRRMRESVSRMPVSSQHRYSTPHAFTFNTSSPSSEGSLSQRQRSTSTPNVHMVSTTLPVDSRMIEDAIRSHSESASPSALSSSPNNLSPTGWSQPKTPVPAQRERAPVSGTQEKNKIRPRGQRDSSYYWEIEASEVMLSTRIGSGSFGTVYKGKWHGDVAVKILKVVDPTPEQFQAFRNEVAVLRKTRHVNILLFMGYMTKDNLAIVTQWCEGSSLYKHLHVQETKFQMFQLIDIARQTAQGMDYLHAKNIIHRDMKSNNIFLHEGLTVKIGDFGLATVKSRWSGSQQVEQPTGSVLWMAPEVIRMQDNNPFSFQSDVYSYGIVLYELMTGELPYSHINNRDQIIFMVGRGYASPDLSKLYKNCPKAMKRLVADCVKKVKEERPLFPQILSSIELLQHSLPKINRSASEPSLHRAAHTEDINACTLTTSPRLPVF

[25] = molecular target: Leucine-rich repeat serine/threonine-protein kinase 2 (Homo sapiens, UniProt Q5S007, G2019S); assay: Inhibition of LRRK2 G2019S mutant (unknown origin) by TR-FRET assay; in short: as §2
Chain of Leucine-rich repeat serine/threonine-protein kinase 2 (Homo sapiens, UniProt Q5S007, G2019S) (Q5S007 whole entry G2019S): as the sequence (Q5S007 whole entry) above, with G2019S counted along it

[26] = molecular target: Glycogen synthase kinase-3 beta (Homo sapiens) (UniProt P49841); assay: Inhibition of GSK3beta (unknown origin) at 1 uM; in short: as §1
Chain of Glycogen synthase kinase-3 beta (Homo sapiens) (P49841 whole entry, looked up): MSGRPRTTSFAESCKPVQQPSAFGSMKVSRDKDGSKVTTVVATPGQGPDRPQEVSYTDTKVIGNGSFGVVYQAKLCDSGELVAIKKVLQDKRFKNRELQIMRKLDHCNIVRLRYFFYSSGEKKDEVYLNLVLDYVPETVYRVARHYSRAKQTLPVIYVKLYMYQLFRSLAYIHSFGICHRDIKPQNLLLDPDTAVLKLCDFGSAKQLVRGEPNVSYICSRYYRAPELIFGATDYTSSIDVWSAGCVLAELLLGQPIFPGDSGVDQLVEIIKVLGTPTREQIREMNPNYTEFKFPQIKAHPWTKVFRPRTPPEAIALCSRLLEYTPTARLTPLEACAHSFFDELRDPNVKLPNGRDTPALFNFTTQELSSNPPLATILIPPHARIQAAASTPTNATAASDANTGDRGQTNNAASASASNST

[27] = system: P-gp; assay: Efflux ratio in P-gp (unknown origin) mediated drug transport; assay type: ADME; conditions: human, not told

- Stability [1]: Stable
- inhibition [2]: < 18%
- IC50 [3]: 242 nM
- inhibition [4]: < 18%
- Papp [5]: 2.1 ×10⁻⁶ cm/s
- inhibition [6]: < 18%
- inhibition [7]: < 18%
- Stability [8]: Unstable
- inhibition [9]: < 18%
- inhibition [10]: < 18%
- inhibition [11]: < 18%
- inhibition [12]: < 18%
- inhibition [13]: < 18%
- inhibition [14]: < 18%
- solubility kinetic [15]: 9 µM (≈ 3.35 µg/mL)
- inhibition [16]: < 18%
- inhibition [17]: < 18%
- inhibition [18]: < 18%
- inhibition [19]: < 18%
- Ratio IC50 [20]: 4.8
- inhibition [21]: < 18%
- inhibition [22]: < 18%
- inhibition [23]: < 18%
- inhibition [24]: < 18%
- IC50 [25]: 50 nM
- inhibition [26]: < 18%
SMILES: FC(F)(F)c1cccc(Sc2ccc3nnc(-c4ccccc4)n3n2)c1

- IC50 [3]: 535 nM
- Papp [5]: 28 ×10⁻⁶ cm/s
- solubility kinetic [15]: 72 µM (≈ 23.1 µg/mL)
- Ratio IC50 [20]: 2.7
- efflux ratio [27]: 0.8
- IC50 [25]: 200 nM
SMILES: COC(=O)C(C)Sc1ccc2nnc(-c3cccs3)n2n1 (configuration not stated)
